From ChEMBL document CHEMBL1944543, “A facile 'click' approach to novel 15β-triazolyl-5α-androstane derivatives, and an evaluation of their antiproliferative activities in vitro” (Bioorg Med Chem, 2012)
Active and inactive are the calls of the source. The rule behind the calls is not given here.

Experiments:
HeLa [1] = assay: Cell cycle arrest in human HeLa cells assessed as accumulation at G2/M phase after 24 hrs by flow cytometry; assay type: functional, cell-based
Summary of the method: (§1)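 HeLa cells were treated at […] for 24 or 48 h. Then 200,000 cells per condition were trypsinized, PBS-washed, fixed in cold 70% ethanol for 30 min on ice, washed twice and PI-stained for DNA. 20,000 events were recorded and subG1, G1, S and G2/M percentages computed, with subG1 taken as apoptotic. Values are means of three determinations, tested against control.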

HeLa [2] = assay: Antiproliferative activity against human HeLa cells after 72 hrs by MTT assay; assay type: functional, cell-based
Summary of the method: (§2)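 HeLa, MCF-7 and A431 cells were kept in minimal essential medium with 10% fetal bovine serum, 1% non-essential amino acids and antibiotic-antimycotic, at 37 °C in humidified 5% CO₂. Cells were seeded at 5000 cells/well, left overnight, then given compound-containing medium. Read-out was MTT colorimetric, with cisplatin as positive control. IC₅₀ came from fitted sigmoidal dose–response curves.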

HeLa [3] = assay: Cell cycle arrest in human HeLa cells assessed as accumulation at Sub-G1 phase at 3 to 10 uM after 24 hrs by flow cytometry analysis; assay type: functional, cell-based; summary of the method: as §1
HeLa [4] = assay: Cell cycle arrest in human HeLa cells at 3 to 10 uM after 48 hrs by flow cytometry analysis; assay type: functional, cell-based; summary of the method: as §1
HeLa [5] = assay: Cellular uptake in human HeLa cells after 24 hrs by fluorescence microscopy; assay type: ADME, cell-based
MCF7 = assay: Antiproliferative activity against human MCF7 cells after 72 hrs by MTT assay; assay type: functional, cell-based; details: MCF7, 72 h; summary of the method: as §2
HeLa [6] = assay: Induction of apoptosis in human HeLa cells assessed as nuclear condensation after 24 hrs by Hoechst 33258 staining based fluorescence microscopy; assay type: functional, cell-based
Summary of the method: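 Near-confluent HeLa cells were seeded at 5000 cells/well and exposed for 24 h to vehicle or compound at […]. Hoechst 33258 and PI were added at final 5 and 2 µg/mL, then incubated 1 h at 37 °C.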

A-431 = assay: Antiproliferative activity against human A431 cells after 72 hrs by MTT assay; assay type: functional, cell-based; details: A-431, 72 h; summary of the method: as §2
HeLa [7] = assay: Cell cycle arrest in human HeLa cells assessed as accumulation at G2/M phase at 3 to 10 uM after 24 hrs by flow cytometry; assay type: functional, cell-based; summary of the method: as §1
HeLa [8] = assay: Cell cycle arrest in human HeLa cells assessed as accumulation at S phase at 3 to 10 uM after 24 hrs by flow cytometry analysis; assay type: functional, cell-based; summary of the method: as §1

SMILES	Activity (HeLa [1])	IC50 (HeLa [2])	Activity (HeLa [3])	Activity (HeLa [4])	Drug uptake (HeLa [5])	IC50 (MCF7)	Activity (HeLa [6])	IC50 (A-431)	Activity (HeLa [7])	Activity (HeLa [8])
CC(=O)O[C@H]1CC[C@@]2(C)[C@@H](CC[C@H]3[C@@H]4[C@H](n5cc(-c6ccccc6)nn5)CC(=O)[C@@]4(C)CC[C@@H]32)C1	Dose-dependent effect	9.16 µM	Active	Active	Dose-dependent effect	1.69 µM	Dose-dependent effect	9.69 µM	–	–
CCCc1ccc(-c2cn([C@@H]3C[C@H](O)[C@@]4(C)CC[C@H]5[C@@H](CC[C@H]6C[C@@H](OC(C)=O)CC[C@@]65C)[C@H]34)nn2)cc1	–	6.52 µM	Active	Active	Dose-dependent effect	> 30 µM	Dose-dependent effect	> 30 µM	inactive	Active
COc1ccc2c(c1)CC[C@H]1[C@@H]3[C@H](n4cc(-c5ccccc5)nn4)CC(=O)[C@@]3(C)CC[C@H]21	–	14.9 µM	–	–	–	11.3 µM	–	4.77 µM	–	–
COc1ccc2c(c1)CC[C@H]1[C@@H]3[C@H](n4cc(-c5ccccc5)nn4)C[C@H](O)[C@@]3(C)CC[C@H]21	–	> 30 µM	–	–	–	> 30 µM	–	1.7 µM	–	–
CCCc1ccc(-c2cn([C@@H]3CC(=O)[C@@]4(C)CC[C@H]5[C@@H](CC[C@H]6C[C@@H](OC(C)=O)CC[C@@]65C)[C@H]34)nn2)cc1	–	15 µM	–	–	–	8.4 µM	–	> 30 µM	–	–
CC(=O)O[C@H]1CC[C@@]2(C)[C@@H](CC[C@H]3[C@@H]4[C@H](n5cc(-c6ccccc6)nn5)C[C@H](O)[C@@]4(C)CC[C@@H]32)C1	Dose-dependent effect	7.7 µM	Active	Active	Dose-dependent effect	19.2 µM	Dose-dependent effect	20.7 µM	–	–
CC(=O)O[C@H]1CC[C@@]2(C)[C@@H](CC[C@H]3[C@@H]4[C@H](n5cc(-c6ccc(F)cc6)nn5)CC(=O)[C@@]4(C)CC[C@@H]32)C1	–	11 µM	–	–	–	3.39 µM	–	16 µM	–	–
CC(=O)O[C@H]1CC[C@@]2(C)[C@@H](CC[C@H]3[C@@H]4[C@H](n5cc(-c6ccc(C)cc6)nn5)CC(=O)[C@@]4(C)CC[C@@H]32)C1	Dose-dependent effect	10.3 µM	–	–	Dose-dependent effect	2.68 µM	Dose-dependent effect	10.7 µM	–	–
CC(=O)O[C@H]1CC[C@@]2(C)[C@@H](CC[C@H]3[C@@H]4[C@H](n5cc(-c6ccc(C)cc6)nn5)C[C@H](O)[C@@]4(C)CC[C@@H]32)C1	Dose-dependent effect	9.4 µM	Active	Active	Dose-dependent effect	10.3 µM	Dose-dependent effect	22.4 µM	–	–
CC(=O)O[C@H]1CC[C@@]2(C)[C@@H](CC[C@H]3[C@@H]4[C@H](n5cc(-c6ccc(F)cc6)nn5)C[C@H](O)[C@@]4(C)CC[C@@H]32)C1	–	> 30 µM	–	–	–	> 30 µM	–	> 30 µM	–	–
